# Assay results reported in publication PMC9426400 (Hepatology Communications, 2022).
# Where two headings read alike, the source gives them in different places.
# Legend:
# FFD-fed C57BL/6 mice = assay: FFD mouse model of early NASH; type: in vivo
# [1] = test system: FFD-fed dyslipidemic Sprague Dawley rats; assay: Dyslipidemic rat model; type: in vivo; details: for Dose in ACCi combination with significantly reduced hepatic Apoc3 expression: relative to both vehicle and ACCi alone; for Dose inducing PPAR target genes in eWAT: epidydimal white adipose tissue
# Outline: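 Sprague Dawley rats fed FFD plus 4.03% sugar water (2.3% fructose, 1.7% glucose) for 28 days, across three studies. PPAR or THRβ agonists started Day 7 and ACCi Day 14. Circulating TG on Day 22 (serum Study 2, plasma Studies 3–4; n = 5–10/group). Terminal liver TG was taken fed, 8 h post-dose. Liver and eWAT gene expression measured. Nonparametric statistics, p ≤ 0.05.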
# subjects with NASH = details: cited from earlier work
# Huh7 cells = assay: FAO assay in Huh7 cells; type: cell-based, human; details: for EC50: Homo sapiens; for Stimulation of FAO: at the concentrations tested; for FAO induction (times): 14C-OA, monotherapy
# rat PPARδ = target: T1, rat PPARδ (Rattus norvegicus, UniProt Q62879); assay: PPAR luciferase reporter assay, rat PPARδ; type: cell-based
# T1 sequence (Q62879 1-440): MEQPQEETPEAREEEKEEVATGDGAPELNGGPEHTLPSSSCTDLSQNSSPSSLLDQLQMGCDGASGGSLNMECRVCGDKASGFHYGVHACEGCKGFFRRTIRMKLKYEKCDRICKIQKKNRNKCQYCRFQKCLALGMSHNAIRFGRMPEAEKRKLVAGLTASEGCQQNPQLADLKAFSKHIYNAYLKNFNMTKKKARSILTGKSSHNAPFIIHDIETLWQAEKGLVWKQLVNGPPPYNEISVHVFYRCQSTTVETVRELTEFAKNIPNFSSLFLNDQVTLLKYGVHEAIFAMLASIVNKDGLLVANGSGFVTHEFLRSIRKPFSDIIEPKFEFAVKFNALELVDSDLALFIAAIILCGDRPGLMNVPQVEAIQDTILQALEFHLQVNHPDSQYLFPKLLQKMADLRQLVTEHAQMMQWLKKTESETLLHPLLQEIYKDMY
# [2] = test system: LX2 human hepatic stellate cell line; assay: LX2 collagen assay; type: cell-based; details: LX-2, read-out: EC50, inhibition of collagen production
# FAO = FAO assay validation with CPT1 inhibitor etomoxir; type: cell-based; details: read-out: EC50, block of FAO
# [3] = Study 2, combination with ACCi 30 mg/kg, 15 mg/kg Feno, 30 mg/kg Ela
# [4] = Huh-7, read-out: FAO EC50, Huh7 cells, 14C-OA, monotherapy
smiles,measurement,setting,value
"CC(C)OC(=O)C(C)(C)Oc1ccc(C(=O)c2ccc(Cl)cc2)cc1 [Feno, fenofibrate]",Liver total cholesterol content reduction,FFD-fed C57BL/6 mice; Feno^high (150 mg/kg) monotherapy,57%
same,Liver total cholesterol content reduction,FFD-fed C57BL/6 mice; Feno^low (50 mg/kg) monotherapy,49%
same,Liver TG reduction compared with vehicle,[1]; [3],58%
same,Dose in ACCi combination with significantly reduced hepatic Apoc3 expression,[1],≥ 5 mg/kg
"COc1ccccc1[C@H](Cn1c(=O)n(C(C)(C)C(=O)O)c(=O)c2c(C)c(-c3ncco3)sc21)OC1CCOCC1 [FIR, Firsocostat]",Reduction in relative liver TG,subjects with NASH; subjects with NASH,30%
same,EC50,"Huh7 cells; Huh-7, read-out: FAO EC50, Huh7 cells, 14C-OA tracer",0.0327 µM
same,EC50,"Huh7 cells; Huh-7, read-out: FAO EC50, Huh7 cells, 14C-PA tracer",0.0166 µM
"O=C(O)CCCc1cc2cc(Cl)ccc2n1S(=O)(=O)c1ccc2ncsc2c1 [Lani, lanifibranor]",NASH resolution (share of subjects),"subjects with NASH; over 24 weeks, vs. 19% placebo",45%
same,Fibrosis regression (share of subjects),"subjects with NASH; over 24 weeks, vs. 24% placebo",42%
same,Stimulation of FAO,Huh7 cells; Huh7 cells,did not stimulate FAO
same,Activation of rat PPARδ,rat PPARδ,did not activate rat PPARδ
"CCO[C@@H](Cc1ccc(OCCn2c(C)ccc2-c2ccc(SC)cc2)cc1)C(=O)O [Saro, saroglitazar]",EC50,Huh7 cells; [4],51.5 µM
same,FAO induction (times),Huh7 cells; Huh7 cells,3.6 times
same,Dose inducing PPAR target genes in eWAT,[1]; dyslipidemic rats,3 mg/kg
same,Dose in ACCi combination with significantly reduced hepatic Apoc3 expression,[1],≥ 0.3 mg/kg
"CSc1ccc(C(=O)/C=C/c2cc(C)c(OC(C)(C)C(=O)O)c(C)c2)cc1 [Ela, elafibranor]",EC50,Huh7 cells; [4],10.3 µM
same,FAO induction (times),Huh7 cells; Huh7 cells,1.4 times
same,Liver TG reduction compared with vehicle,[1]; [3],76%
same,Dose in ACCi combination with significantly reduced hepatic Apoc3 expression,[1],≥ 3 mg/kg
same,EC50,[2],~2 µM
"CCO[C@H](COc1ccc(C(F)(F)F)cc1)CSc1ccc(OCC(=O)O)c(C)c1 [Sela, seladelpar]",NASH resolution (share of subjects),"subjects with NASH; over 52 weeks, vs. 8% placebo",26%
same,Stimulation of FAO,Huh7 cells; Huh7 cells,did not stimulate FAO
same,Dose inducing PPAR target genes in eWAT,[1]; dyslipidemic rats,15 mg/kg
same,Dose in ACCi combination with significantly reduced hepatic Apoc3 expression,[1],15 mg/kg
CCc1ccc(CCOc2ccc(CC3SC(=O)NC3=O)cc2)nc1 (centres unmarked) [pioglitazone],NASH resolution (share of subjects),subjects with NASH; vs. 21% placebo,47%
"CC(C)c1cc(Oc2c(Cl)cc(-n3nc(C#N)c(=O)[nH]c3=O)cc2Cl)n[nH]c1=O [Res, Resmetirom]",NASH resolution (share of subjects),subjects with NASH; vs. 6.5% placebo,27.4%
same,EC50,Huh7 cells; [4],46 µM
same,FAO induction (times),Huh7 cells; Huh7 cells,1.6 times
same,Liver TG reduction compared with vehicle,"[1]; Study 4, 1 mg/kg Res in combination with ACCi 30 mg/kg",83%
same,Liver TG reduction compared with vehicle,"[1]; Study 4, 3 mg/kg Res in combination with ACCi 30 mg/kg",88%
same,Liver TG in combination with ACCi relative to ACCi alone,"[1]; dyslipidemic rats, combined with ACCi 30 mg/kg",lowered liver TG relative to ACCi alone
same,Circulating TG reduction vs. vehicle,"[1]; dyslipidemic rats, monotherapy, 3 mg/kg, after 1 week",50%
same,Dose in ACCi combination with significantly reduced hepatic Apoc3 expression,[1],3 mg/kg
CCOC(=O)[C@@]1(CCCCCCOc2ccc(Cl)cc2)CO1 [etomoxir],EC50,FAO,0.136 µM
CC(C)(Oc1ccc(C(=O)c2ccc(Cl)cc2)cc1)C(=O)O [Fenofibric acid],Activity in the FAO assay,"Huh7 cells; Huh7 cells, up to a concentration of 100 μM",not active
